# The source made the active and inactive calls. The calls are words filed in the database; no cut-off is given here.
# Tested on: RAW264.7
# Assay: Inhibition of COX2 protein expression in LPS-stimulated mouse RAW264.7 cells by Western blot analysis
# Type: functional, cell-based
# Conditions: not given
# Procedure, shortened: (§1)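 RAW 264.7 cells exposed to LPS (1 μg/ml) with or without test agent at 0.4, 2 and 10 μM. Celecoxib (1 μM) served as reference. COX-2 and iNOS protein detected by Western blot, with actin as loading control.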
row,SMILES,inhibition
1,O=c1c(O)c(-c2ccc(O)c(O)c2)oc2cc(O)cc(O)c12 [QUERCETIN],Dose-dependent effect
2,O=c1c(O)c(-c2ccc(O)c(O)c2)oc2cc(O[C@@H]3O[C@H](CO)[C@@H](O)[C@H](O)[C@H]3O)cc(O)c12 [QUERCIMERITRIN],Dose-dependent effect

# Tested on: RAW264.7
# Assay: Antiinflammatory activity in mouse RAW264.7 cells assessed as inhibition of LPS-stimulated TNFalpha production at 2 uM by ELISA
# Type: functional
# Conditions: not given
# Procedure, shortened: (§2)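 RAW 264.7 cells were stimulated with LPS, with or without each compound at 0.4, 2.0 and 10.0 μM, and secreted TNF-α was measured. Concentrations were kept below 50 μM, the level checked by MTT for viability. Values are mean ± SD from at least three independent experiments, each run in triplicate.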
row,SMILES,inhibition at 2 µM
1,CC[C@H](C)C(=O)OC[C@@H]1O[C@@]2(C(=O)OC)C[C@@H](O)[C@@H](O)[C@@H]1O2,14.4%
2,CC1=C(C/C=C\CCO[C@@H]2O[C@H](CO)[C@@H](O)[C@H](O)[C@H]2O)C(=O)CC1,11.8%
3,O=C(/C=C/c1ccc(O)c(O)c1)O[C@@H]1C[C@](O)(C(=O)O)C[C@@H](O)[C@H]1O [CHLOROGENIC ACID],16.1%

# Tested on: RAW264.7
# Assay: Antiinflammatory activity in mouse RAW264.7 cells assessed as inhibition of LPS-stimulated TNFalpha production at 10 uM by ELISA
# Type: functional
# Conditions: not given
# Procedure, shortened: as §2
row,SMILES,inhibition at 10 µM
1,CC[C@H](C)C(=O)OC[C@@H]1O[C@@]2(C(=O)OC)C[C@@H](O)[C@@H](O)[C@@H]1O2,22%
2,CC1=C(C/C=C\CCO[C@@H]2O[C@H](CO)[C@@H](O)[C@H](O)[C@H]2O)C(=O)CC1,23%
3,COC(=O)[C@]1(O)C[C@@H](O)[C@@H](OC(=O)/C=C/c2ccc(O)c(O)c2)[C@H](OC(=O)/C=C/c2ccc(O)c(O)c2)C1,13%
4,OC[C@H]1O[C@@H](OCCc2ccccc2)[C@H](O)[C@@H](O)[C@@H]1O,13%
5,O=C(/C=C/c1ccc(O)c(O)c1)O[C@@H]1C[C@](O)(C(=O)O)C[C@@H](O)[C@H]1O [CHLOROGENIC ACID],24.7%
6,COc1cc(CCCO)cc(OC)c1O[C@@H]1O[C@H](CO)[C@@H](O)[C@H](O)[C@H]1O [DIHYDROSYRINGIN],13%
7,O=c1cc(-c2ccc(O)c(O)c2)oc2cc(O[C@@H]3O[C@H](CO)[C@@H](O)[C@H](O)[C@H]3O)cc(O)c12 [GALUTEOLIN],13%
8,O=c1c(O)c(-c2ccc(O)c(O)c2)oc2cc(O)cc(O)c12 [QUERCETIN],13%
9,O=c1c(O)c(-c2ccc(O)c(O)c2)oc2cc(O[C@@H]3O[C@H](CO)[C@@H](O)[C@H](O)[C@H]3O)cc(O)c12 [QUERCIMERITRIN],13%
10,COc1cc(/C=C/CO)cc(OC)c1O[C@@H]1O[C@H](CO)[C@@H](O)[C@H](O)[C@H]1O [SYRINGIN],13%

# Tested on: RAW264.7
# Assay: Cytotoxicity against mouse RAW264.7 cells at 50 uM by MTT assay
# Type: cell-based
# Conditions: raw264.7, 50 µM
row,SMILES,Activity
1,OC[C@H]1O[C@@H](OCc2ccccc2)[C@H](O)[C@@H](O)[C@@H]1O,Non-toxic
2,COc1cc(-c2oc3cc(O)cc(O)c3c(=O)c2O[C@@H]2O[C@H](CO)[C@@H](O)[C@H](O)[C@H]2O)ccc1O,Non-toxic
3,COC(=O)[C@]1(O)C[C@@H](O)[C@@H](OC(=O)/C=C/c2ccc(O)c(O)c2)[C@H](O)C1,Non-toxic
4,CC[C@H](C)C(=O)OC[C@@H]1O[C@@]2(C(=O)OC)C[C@@H](O)[C@@H](O)[C@@H]1O2,Non-toxic
5,CC1=C(C/C=C\CCO[C@@H]2O[C@H](CO)[C@@H](O)[C@H](O)[C@H]2O)C(=O)CC1,Non-toxic
6,COC(=O)[C@]1(O)C[C@@H](OC(=O)/C=C/c2ccc(O)c(O)c2)[C@@H](O)[C@H](OC(=O)/C=C/c2ccc(O)c(O)c2)C1,Non-toxic
7,COC(=O)[C@]1(O)C[C@@H](O)[C@@H](OC(=O)/C=C/c2ccc(O)c(O)c2)[C@H](OC(=O)/C=C/c2ccc(O)c(O)c2)C1,Non-toxic
8,OC[C@H]1O[C@@H](OCCc2ccccc2)[C@H](O)[C@@H](O)[C@@H]1O,Non-toxic
9,O=c1cc(-c2ccc(O)cc2)oc2cc(O[C@@H]3O[C@H](CO)[C@@H](O)[C@H](O)[C@H]3O)cc(O)c12 [APIGETRIN],Non-toxic
10,COC(=O)[C@]1(O)C[C@@H](O)[C@@H](O)[C@H](OC(=O)/C=C/c2ccc(O)c(O)c2)C1 [CHLOROGENIC ACID METHYL ESTER],Non-toxic
11,O=C(/C=C/c1ccc(O)c(O)c1)O[C@@H]1C[C@](O)(C(=O)O)C[C@@H](O)[C@H]1O [CHLOROGENIC ACID],Non-toxic
12,O=C(/C=C/c1ccc(O)c(O)c1)O[C@@H]1C[C@@](OC(=O)/C=C/c2ccc(O)c(O)c2)(C(=O)O)C[C@@H](O)[C@@H]1O [CYNARIN],Non-toxic
13,COc1cc(CCCO)cc(OC)c1O[C@@H]1O[C@H](CO)[C@@H](O)[C@H](O)[C@H]1O [DIHYDROSYRINGIN],Non-toxic
14,O=c1cc(-c2ccc(O)c(O)c2)oc2cc(O[C@@H]3O[C@H](CO)[C@@H](O)[C@H](O)[C@H]3O)cc(O)c12 [GALUTEOLIN],Non-toxic
15,O=c1c(O)c(-c2ccc(O)c(O)c2)oc2cc(O)cc(O)c12 [QUERCETIN],Non-toxic
16,O=c1c(O)c(-c2ccc(O)c(O)c2)oc2cc(O[C@@H]3O[C@H](CO)[C@@H](O)[C@H](O)[C@H]3O)cc(O)c12 [QUERCIMERITRIN],Non-toxic
17,COc1cc(/C=C/CO)cc(OC)c1O[C@@H]1O[C@H](CO)[C@@H](O)[C@H](O)[C@H]1O [SYRINGIN],Non-toxic
18,COc1cc(-c2cc(=O)c3c(O)cc(O)cc3o2)cc(OC)c1O [TRICIN],Non-toxic

# Tested on: RAW264.7
# Assay: Antiinflammatory activity in mouse RAW264.7 cells assessed as inhibition of LPS-stimulated nitric oxide production at 0.4 to 10 uM after 24 hrs by Griess assay
# Type: functional, cell-based
# Conditions: not given
# Procedure, shortened: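 NO made by LPS-stimulated RAW 264.7 cells was measured by Griess reaction. Each compound was screened at 0.4, 2.0 and 10.0 μM, all below the 50 μM level checked for viability by MTT. Results are mean ± SD from at least three independent experiments run in triplicate.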
row,SMILES,inhibition
1,OC[C@H]1O[C@@H](OCc2ccccc2)[C@H](O)[C@@H](O)[C@@H]1O,inactive
2,COc1cc(-c2oc3cc(O)cc(O)c3c(=O)c2O[C@@H]2O[C@H](CO)[C@@H](O)[C@H](O)[C@H]2O)ccc1O,inactive
3,COC(=O)[C@]1(O)C[C@@H](O)[C@@H](OC(=O)/C=C/c2ccc(O)c(O)c2)[C@H](O)C1,inactive
4,CC[C@H](C)C(=O)OC[C@@H]1O[C@@]2(C(=O)OC)C[C@@H](O)[C@@H](O)[C@@H]1O2,inactive
5,CC1=C(C/C=C\CCO[C@@H]2O[C@H](CO)[C@@H](O)[C@H](O)[C@H]2O)C(=O)CC1,inactive
6,COC(=O)[C@]1(O)C[C@@H](OC(=O)/C=C/c2ccc(O)c(O)c2)[C@@H](O)[C@H](OC(=O)/C=C/c2ccc(O)c(O)c2)C1,inactive
7,COC(=O)[C@]1(O)C[C@@H](O)[C@@H](OC(=O)/C=C/c2ccc(O)c(O)c2)[C@H](OC(=O)/C=C/c2ccc(O)c(O)c2)C1,inactive
8,OC[C@H]1O[C@@H](OCCc2ccccc2)[C@H](O)[C@@H](O)[C@@H]1O,inactive
9,O=c1cc(-c2ccc(O)cc2)oc2cc(O[C@@H]3O[C@H](CO)[C@@H](O)[C@H](O)[C@H]3O)cc(O)c12 [APIGETRIN],inactive
10,COC(=O)[C@]1(O)C[C@@H](O)[C@@H](O)[C@H](OC(=O)/C=C/c2ccc(O)c(O)c2)C1 [CHLOROGENIC ACID METHYL ESTER],inactive
11,O=C(/C=C/c1ccc(O)c(O)c1)O[C@@H]1C[C@](O)(C(=O)O)C[C@@H](O)[C@H]1O [CHLOROGENIC ACID],inactive
12,O=C(/C=C/c1ccc(O)c(O)c1)O[C@@H]1C[C@@](OC(=O)/C=C/c2ccc(O)c(O)c2)(C(=O)O)C[C@@H](O)[C@@H]1O [CYNARIN],inactive
13,COc1cc(CCCO)cc(OC)c1O[C@@H]1O[C@H](CO)[C@@H](O)[C@H](O)[C@H]1O [DIHYDROSYRINGIN],inactive
14,O=c1cc(-c2ccc(O)c(O)c2)oc2cc(O[C@@H]3O[C@H](CO)[C@@H](O)[C@H](O)[C@H]3O)cc(O)c12 [GALUTEOLIN],inactive
15,COc1cc(/C=C/CO)cc(OC)c1O[C@@H]1O[C@H](CO)[C@@H](O)[C@H](O)[C@H]1O [SYRINGIN],inactive
16,COc1cc(-c2cc(=O)c3c(O)cc(O)cc3o2)cc(OC)c1O [TRICIN],inactive

# Tested on: RAW264.7
# Assay: Antiinflammatory activity in mouse RAW264.7 cells assessed as inhibition of LPS-stimulated nitric oxide production at 10 uM after 24 hrs by Griess assay
# Type: functional
# Conditions: RAW264.7, 24 h
# Procedure, shortened: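 Nitrite in the medium measured by Griess reaction and given as % inhibition of NO production. Celecoxib (1.0 μM) served as reference. Mean SD of at least three independent experiments, each in triplicate.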
row,SMILES,inhibition at 10 µM
1,O=c1c(O)c(-c2ccc(O)c(O)c2)oc2cc(O)cc(O)c12 [QUERCETIN],46.1%
2,O=c1c(O)c(-c2ccc(O)c(O)c2)oc2cc(O[C@@H]3O[C@H](CO)[C@@H](O)[C@H](O)[C@H]3O)cc(O)c12 [QUERCIMERITRIN],36.5%

# Tested on: RAW264.7
# Assay: Inhibition of iNOS protein expression in LPS-stimulated mouse RAW264.7 cells by Western blot analysis
# Type: functional, cell-based
# Conditions: not given
# Procedure, shortened: as §1
row,SMILES,inhibition
1,O=c1c(O)c(-c2ccc(O)c(O)c2)oc2cc(O)cc(O)c12 [QUERCETIN],Dose-dependent effect
2,O=c1c(O)c(-c2ccc(O)c(O)c2)oc2cc(O[C@@H]3O[C@H](CO)[C@@H](O)[C@H](O)[C@H]3O)cc(O)c12 [QUERCIMERITRIN],Dose-dependent effect

# Tested on: RAW264.7
# Assay: Antiinflammatory activity in mouse RAW264.7 cells assessed as inhibition of LPS-stimulated TNFalpha production at 0.4 to 2 uM by ELISA
# Type: functional, cell-based
# Conditions: not given
# Procedure, shortened: as §2
row,SMILES,inhibition
1,OC[C@H]1O[C@@H](OCc2ccccc2)[C@H](O)[C@@H](O)[C@@H]1O,inactive
2,COC(=O)[C@]1(O)C[C@@H](O)[C@@H](OC(=O)/C=C/c2ccc(O)c(O)c2)[C@H](O)C1,inactive
3,COC(=O)[C@]1(O)C[C@@H](O)[C@@H](OC(=O)/C=C/c2ccc(O)c(O)c2)[C@H](OC(=O)/C=C/c2ccc(O)c(O)c2)C1,inactive
4,OC[C@H]1O[C@@H](OCCc2ccccc2)[C@H](O)[C@@H](O)[C@@H]1O,inactive
5,COC(=O)[C@]1(O)C[C@@H](O)[C@@H](O)[C@H](OC(=O)/C=C/c2ccc(O)c(O)c2)C1 [CHLOROGENIC ACID METHYL ESTER],inactive
6,O=C(/C=C/c1ccc(O)c(O)c1)O[C@@H]1C[C@@](OC(=O)/C=C/c2ccc(O)c(O)c2)(C(=O)O)C[C@@H](O)[C@@H]1O [CYNARIN],inactive
7,COc1cc(CCCO)cc(OC)c1O[C@@H]1O[C@H](CO)[C@@H](O)[C@H](O)[C@H]1O [DIHYDROSYRINGIN],inactive
8,O=c1cc(-c2ccc(O)c(O)c2)oc2cc(O[C@@H]3O[C@H](CO)[C@@H](O)[C@H](O)[C@H]3O)cc(O)c12 [GALUTEOLIN],inactive
9,O=c1c(O)c(-c2ccc(O)c(O)c2)oc2cc(O)cc(O)c12 [QUERCETIN],inactive
10,O=c1c(O)c(-c2ccc(O)c(O)c2)oc2cc(O[C@@H]3O[C@H](CO)[C@@H](O)[C@H](O)[C@H]3O)cc(O)c12 [QUERCIMERITRIN],inactive
11,COc1cc(/C=C/CO)cc(OC)c1O[C@@H]1O[C@H](CO)[C@@H](O)[C@H](O)[C@H]1O [SYRINGIN],inactive
